The list is not random: actives were taken first. Their share in the collection is about 4.7%.
MrgX1 agonist: agonists of human MrgX1 receptor, primary screen, HEK293 cells, Fluo-4 calcium flux. Mas-related G-protein coupled receptor member X1 (Homo sapiens), Q96LB2. Fluo-4 calcium fluorescence, agonist mode; active compounds read high. B-score at 10 µM. hit rate 0.44% among 310,000;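 active = calcium response B-score plate-corrected fluorescence ratio at least 3 library SD, with starting fluorescence B-score inside 5 SD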
Target sequence (Q96LB2 whole entry, looked up): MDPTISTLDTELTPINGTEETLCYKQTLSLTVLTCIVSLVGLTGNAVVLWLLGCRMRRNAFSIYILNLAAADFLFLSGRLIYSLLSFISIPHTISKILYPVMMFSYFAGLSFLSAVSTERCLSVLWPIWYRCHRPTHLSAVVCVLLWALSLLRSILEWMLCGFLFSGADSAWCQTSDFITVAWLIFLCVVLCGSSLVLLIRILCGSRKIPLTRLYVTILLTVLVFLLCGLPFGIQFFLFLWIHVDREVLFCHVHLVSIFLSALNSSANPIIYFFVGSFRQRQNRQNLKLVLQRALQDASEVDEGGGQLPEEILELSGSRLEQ
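Material: MrgX1-expressing HEK293 cells; input: 15,000 cells per well; doses: test compound given as first of three sequential additions; schedule: overnight plating before 1 h dye loading; technique: Fluo-4 NW calcium-flux fluorescence, kinetic read; evaluation: baseline-normalised fluorescence change ratio, B-scored; control set: plate-wise positive and negative controls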
MrgX1 antag: antagonists of human MrgX1 receptor, primary screen, HEK293 cells, Fluo-4 calcium flux; Mas-related G-protein coupled receptor member X1 (Homo sapiens), Q96LB2; B-score at 10 µM; BAM8-22 antagonism; active compounds read low; hit rate 1.3% among 310,000;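 active = calcium-response B-score plate-corrected more than 3 library SD below zero, starting fluorescence within 5 deviations, no agonist response on first addition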;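 note: peak minus trough fluorescence over baseline after final BAM8-22 challenge near maximal dose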
MrgX1 PAM: positive allosteric modulators of MrgX1, primary screen, HEK293 cells, Fluo-4 calcium flux; hit rate 0.63% among 310,000; FDSS; active compounds read high; B-score at 10 µM; AID 588675, 2011;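 active = plate-corrected calcium response at least 3 library SD above typical, normal starting fluorescence, not activating the receptor alone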;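 note: compound read alongside a low EC10 to EC30 dose of BAM8-22 agonist; peak minus trough fluorescence over baseline measured at the second addition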
RGS4 inh: RGS4 inhibitors, primary screen, cell-based, HEK293 M3R inducible RGS4, calcium flux. Regulator of G-protein signaling 4 (Homo sapiens), P49798. Fluo-4 calcium flux; active compounds read high; triggered by carbachol at its EC20. B-score at 10 µM. hit rate 0.45% among 310,000. AID 463165, 2010;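 active = B-score, a plate-corrected calcium signal, over three deviations above library mean, with baseline fluorescence within five deviations of library mean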;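 note: RGS4 expression induced by doxycycline in cells with stable M3 receptor; B-score is computed from the integrated fluorescence ratio over baseline after carbachol; higher B-score means a larger calcium signal and so more RGS4 inhibition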
Target sequence (P49798 whole entry, looked up): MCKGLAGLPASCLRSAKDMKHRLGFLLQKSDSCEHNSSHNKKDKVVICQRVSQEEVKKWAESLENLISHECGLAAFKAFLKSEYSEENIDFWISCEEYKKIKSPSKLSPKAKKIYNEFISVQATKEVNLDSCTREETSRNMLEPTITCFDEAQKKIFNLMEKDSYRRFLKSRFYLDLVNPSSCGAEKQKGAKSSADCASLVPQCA
KCC2 mod: KCC2 cotransporter modulators, thallium flux, primary screen, cell-based, HEK293 KCC2, FluoZin-2 fluorescence, MLSMR; Solute carrier family 12 member 5 (Homo sapiens), Q9H2X9; KCC2 cells, thallium flux FluoZin-2 fluorescence; B-score of Tl+ flux slope (higher = more flux/activation; lower = inhibition) at 10 µM; hit rate 2.2% among 190,000; AID 1456, 2008;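 active = thallium flux slope and its plate-corrected score both differing from the plate sample mean at a set confidence after two filtering rounds, in either direction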;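 note: slope of fluorescence scaled to starting intensity during 10 to 20 s after thallium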
RGS4 act: RGS4 potentiators or activators, primary screen, cell-based, HEK293 M3R inducible RGS4, calcium flux; carbachol calcium flux Fluo4; active compounds read low; B-score at 10 µM; hit rate 0.92% among 310,000;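 active = B-score of the integrated calcium signal more than 4 SD below the library mean, with starting fluorescence not abnormally high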;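 note: negative B-score means reduced calcium response which marks RGS4 activation or potentiation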
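Reagent: ECmax carbachol challenge; Test system: M3R-expressing HEK293 line, RGS4 induced by doxycycline; Schedule: overnight RGS4 induction, 30 min dye load 37 °C, 20 min compound RT; Detection: calcium dye Fluo4 fluorescence; Read-out: Agonist-evoked peak-minus-minimum fluorescence over baseline, integrated ratio, B score.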
MrgX1 allo conf: MrgX1 positive allosteric modulators, duplicate retest, confirmation, HEK293 cells, Fluo-4 calcium flux. activation (ratio percentage), % at 10 µM. shares compounds with MrgX1 PAM. Fluo-4 calcium fluorescence, FDSS. hit rate 13% among 1,200;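 active = ratio at least 3 SD above the weak peptide control, stable starting fluorescence, no direct agonism earlier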;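 note: compound followed by low BAM8-22 agonist challenge near EC20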
HEK293 Ca flux: nonspecific calcium signal in parental HEK293, confirmation, counter-screen for MrgX1 antagonist project, parental HEK293 cells, Fluo-4 calcium flux; Fluo-4 calcium fluorescence, FDSS; fluorescence ratio F(max-min)/F0 at 10 µM; hit rate 2% among 4,000; shares compounds with MrgX1 antag;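 active = duplicate-averaged calcium fluorescence ratio at least three times the standard deviation of buffer wells, a nonspecific response in parental cells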
HEK293 Ca counter: calcium response in parental HEK293 cells, primary screen, counter-screen for MrgX1 allosteric activator project, cell-based, Fluo-4 calcium flux, duplicate; shares compounds with MrgX1 antag; Fluo-4 fluorescence ratio; active compounds read high; fluorescence ratio F(max-min)/F0 at 10 µM; hit rate 0.4% among 4,000; AID 624114, 2012;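 active = calcium fluorescence ratio, averaged over duplicates, at least 3 SD of the buffer-well ratio, meaning a nonspecific response in receptor-free cells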;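 note: untransfected parental HEK293 lacking MrgX1 used as counterscreen for MrgX1 allosteric activators; fluorescence change taken during the second addition on a kinetic imager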
HEK293 Ca cntr2: calcium response in parental HEK293 cells, primary screen, counter-screen for MrgX1 agonist project, cell-based, Fluo-4 calcium flux, duplicate, agonist mode | Fluo-4 calcium fluorescence (FDSS); active compounds read high | shares compounds with MrgX1 antag | hit rate 8.7% among 4,000 | AID 624115, 2012 | fluorescence ratio F(max-min)/F0 at 10 µM;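 active = calcium fluorescence ratio at least three times the spread of buffer wells, meaning a non-specific response in parental cells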
A number is an active result; n = inactive; x = not tested or not shown.

SMILES | MrgX1 agonist | MrgX1 antag | MrgX1 PAM | RGS4 inh | KCC2 mod | RGS4 act | MrgX1 allo conf | HEK293 Ca flux | HEK293 Ca counter | HEK293 Ca cntr2
CCN(c1ccc(OC)cc1)S(=O)(=O)c1nnc(NC(=O)c2ccc(C)cc2)s1 | n | n | n | n | x | n | x | x | x | x
C=C/C(C)=C/C[C@H]1C(=C)CCC2[C@](C)(C(=O)O)CCC[C@@]21C (some centres undefined) | n | n | 7.4 | x | x | x | n | n | n | n
O=C(CCl)Nc1cccc(Oc2ccccc2)c1 | n | n | 13 | n | n | n | n | n | n | 48
COc1ccc(N(Cc2cc(=O)[nH]c3ccccc23)C(C)=O)cc1 | n | n | n | n | x | n | x | x | x | x
N#Cc1ccsc1NC(=O)CCc1ccccc1 | n | n | n | n | n | n | x | x | x | x
O=C(CCc1ccccc1)N1CCN(c2ccc(F)cc2)CC1 | n | n | 8.9 | n | n | n | n | n | n | n
COC(Cc1ccccc1N1CCCC1=O)OC | n | n | n | n | x | n | x | x | x | x
O=C(COC(=O)c1ccc(NS(=O)(=O)c2ccc(Br)s2)cc1)NC1CCCC1 | n | n | 19 | n | n | n | n | n | n | n
Cc1nnc2ccc(-c3ccc(NS(=O)(=O)c4ccc(F)cc4F)cc3)nn12 | n | n | 9.7 | n | x | n | n | n | n | n
NC(=O)c1oc2ccccc2c1NC(=O)CN1CCCCC1 | n | n | 9.1 | n | n | n | 9.3% | n | n | n
CCN(CC)C(=O)Cn1cc(C(=O)C(=O)NCCCN2CCCCC2)c2ccccc21 | n | n | n | n | x | n | x | x | x | x
Cc1nc2cc3c(cc2c(C)c1C(=O)OC(C)C)OCO3 | n | n | 7.1 | n | n | n | n | n | n | n
CC(SCc1ccccc1)C(=O)Nc1ccccc1Br (centres undefined) | n | n | 6.5 | n | x | n | n | n | n | n
c1cc(CNc2ccc3c(c2)OCO3)ccn1 | n | n | n | n | n | n | x | x | x | x
NC(=O)c1oc2ccccc2c1NC(=O)C1CCCCC1 | n | n | 10 | n | n | n | n | n | n | n
COC(=O)CCC(C)N1CCC(Oc2ccc(C(=O)NCc3ccccn3)cc2)CC1 (centres undefined) | x | x | x | n | x | n | x | x | x | x
Cc1ccc(C(=O)N/C(=C/c2cccnc2)C(=O)N2CCCCCC2)cc1 | n | n | n | n | x | n | x | x | x | x
COc1ccc(C(=O)N(C)c2ccccc2C(=O)NCCc2ccccc2)cc1 | n | n | n | n | x | n | x | x | x | x
COCC1CCCN(Cc2nc(C(c3ccccc3)c3ccccc3)no2)C1 (centres undefined) | n | n | 14 | n | n | n | 10% | n | n | n
Cc1ccccc1Oc1ncnc2oc(-c3ccccc3)cc12 | n | n | 18 | n | x | n | 44% | n | n | n

Bioassay records deposited in PubChem BioAssay by several laboratories.
